In ChEMBL document CHEMBL3352534, “A prodrug strategy for the oral delivery of a poorly soluble HCV NS5B thumb pocket 1 polymerase inhibitor using self-emulsifying drug delivery systems (SEDDS)” (Bioorg Med Chem Lett, 2015):

What was measured:
Rattus norvegicus [1] = assay: AUC in rat plasma assessed as (E)-3-(4-(1-(2-(5-chloropyrimidin-2-yl)-3-cyclopentyl-1-methyl-1H-indole-6-carboxamido)cyclobutanecarboxamido)-2-ethoxyphenyl)acrylic acid at 10 mg/kg, po using 10.6% PEG400, 5.4% Cremophor EL, 2.6% Labrasol, 1.4% Capmul MCM in water (80%) vehicle; type: ADME, organism-based; set-up: dose 10 mg/kg, route oral; conditions: in vivo
Method in brief: (§1)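 Fasted rats were given a single 10 mg/kg oral dose, with n = 3 per dose and route. Plasma was extracted by solid-phase extraction. Analysis used HPLC with diode-array UV (200–400 nm, peak height at best S/N) or LC/MS. Calibration standards were made in blank plasma, with LOQ 7–14 ng/mL. Parameters came from noncompartmental analysis.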

Rattus norvegicus [2] = assay: AUC in rat assessed as (E)-3-(4-(1-(2-(5-chloropyrimidin-2-yl)-3-cyclopentyl-1-methyl-1H-indole-6-carboxamido)cyclobutanecarboxamido)-2-ethoxyphenyl)acrylic acid at 2 mg/kg, iv; type: ADME, organism-based, Plasma; set-up: dose 2 mg/kg, route intravenous; conditions: in vivo
Method in brief: (§2)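 Overnight-fasted rats received 2 mg/kg IV in 70% PEG400:30% water, n = 3. Plasma parent drug was quantified after solid-phase extraction by HPLC-UV or LC/MS against blank-plasma calibration standards (LOQ 7–14 ng/mL). Noncompartmental analysis gave the PK parameters.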

Rattus norvegicus [3] = assay: Mean residence time in rat assessed as (E)-3-(4-(1-(2-(5-chloropyrimidin-2-yl)-3-cyclopentyl-1-methyl-1H-indole-6-carboxamido)cyclobutanecarboxamido)-2-ethoxyphenyl)acrylic acid at 2 mg/kg, iv; type: ADME, organism-based; set-up: dose 2 mg/kg, route intravenous; conditions: in vivo; method in brief: as §2
Rattus norvegicus [4] = assay: AUC in rat plasma assessed as (E)-3-(4-(1-(2-(5-chloropyrimidin-2-yl)-3-cyclopentyl-1-methyl-1H-indole-6-carboxamido)cyclobutanecarboxamido)-2-ethoxyphenyl)acrylic acid at 10 mg/kg, po using 0.5% Methyl cellulose, 0.3% Tween-80, 1% N-methylpyrrolidone in water vehicle; type: ADME, organism-based; set-up: dose 10 mg/kg, route oral; conditions: in vivo; method in brief: as §1
Canis familiaris = assay: AUC in dog assessed as (E)-3-(4-(1-(2-(5-chloropyrimidin-2-yl)-3-cyclopentyl-1-methyl-1H-indole-6-carboxamido)cyclobutanecarboxamido)-2-ethoxyphenyl)acrylic acid at 10 mg/kg using 10.6% PEG400, 5.4% Cremophor EL, 2.6% Labrasol, 1.4% Capmul MCM in water (80%) vehicle; type: ADME, organism-based, Canis lupus familiaris, Plasma; set-up: dose 10 mg/kg; conditions: in vivo
[5] = Permeability across human Caco2 cells; type: ADME, cell-based; conditions: Caco-2
Rattus norvegicus [6] = assay: Total clearance in rat assessed as (E)-3-(4-(1-(2-(5-chloropyrimidin-2-yl)-3-cyclopentyl-1-methyl-1H-indole-6-carboxamido)cyclobutanecarboxamido)-2-ethoxyphenyl)acrylic acid at 2 mg/kg, iv; conditions: in vivo
Rattus norvegicus [7] = assay: AUC in rat assessed as (E)-3-(4-(1-(2-(5-chloropyrimidin-2-yl)-3-cyclopentyl-1-methyl-1H-indole-6-carboxamido)cyclobutanecarboxamido)-2-ethoxyphenyl)acrylic acid at 10 mg/kg, po using 10.6% PEG400, 5.4% Cremophor EL, 2.6% Labrasol, 1.4% Capmul MCM in water (80%) vehicle; type: ADME, organism-based, Plasma; set-up: dose 10 mg/kg, route oral; conditions: in vivo; method in brief: as §1
Rattus norvegicus [8] = assay: Cmax in rat plasma assessed as (E)-3-(4-(1-(2-(5-chloropyrimidin-2-yl)-3-cyclopentyl-1-methyl-1H-indole-6-carboxamido)cyclobutanecarboxamido)-2-ethoxyphenyl)acrylic acid at 10 mg/kg, po using 0.5% Methyl cellulose, 0.3% Tween-80, 1% N-methylpyrrolidone in water vehicle; type: ADME, organism-based; set-up: dose 10 mg/kg, route oral; conditions: in vivo; method in brief: as §1
Rhesus monkey = assay: AUC in monkey assessed as (E)-3-(4-(1-(2-(5-chloropyrimidin-2-yl)-3-cyclopentyl-1-methyl-1H-indole-6-carboxamido)cyclobutanecarboxamido)-2-ethoxyphenyl)acrylic acid at 10 mg/kg using 10.6% PEG400, 5.4% Cremophor EL, 2.6% Labrasol, 1.4% Capmul MCM in water (80%) vehicle; type: ADME, organism-based, Macaca mulatta, Plasma; set-up: dose 10 mg/kg; conditions: in vivo
Rattus norvegicus [9] = assay: Cmax in rat plasma assessed as (E)-3-(4-(1-(2-(5-chloropyrimidin-2-yl)-3-cyclopentyl-1-methyl-1H-indole-6-carboxamido)cyclobutanecarboxamido)-2-ethoxyphenyl)acrylic acid at 10 mg/kg, po using 10.6% PEG400, 5.4% Cremophor EL, 2.6% Labrasol, 1.4% Capmul MCM in water (80%) vehicle; type: ADME, organism-based; set-up: dose 10 mg/kg, route oral; conditions: in vivo; method in brief: as §1

AUC (Rattus norvegicus [1]): 7.5 µM·h
AUC (Rattus norvegicus [2]): 20.1 µM·h
MRT (Rattus norvegicus [3]): 2.5 h
AUC (Rattus norvegicus [4]): 25.5 µM·h
AUC (Canis familiaris): 76 µM·h
Papp [5]: 13 ×10⁻⁶ cm/s
CL (Rattus norvegicus [6]): 2.6 mL/min/kg
AUC (Rattus norvegicus [7]): 19.3 µM·h
Cmax (Rattus norvegicus [8]): 7.4 µM
AUC (Rhesus monkey): 53 µM·h
Cmax (Rattus norvegicus [9]): 2.1 µM
Structure (SMILES): CCOc1cc(NC(=O)C2(NC(=O)c3ccc4c(C5CCCC5)c(-c5ncc(Cl)cn5)n(C)c4c3)CCC2)ccc1/C=C/C(=O)O
